Experimental data taken from ChEMBL document CHEMBL1133797, “Synthesis and structure--activity analysis of novel dihydropyridine derivatives to overcome multidrug resistance” (Bioorg Med Chem Lett, 2001).

Test system: KB 3-1
Experiment: Resistance index determined as the ratio of IC50 of doxorubicin with compound (1 ug/mL) in KB VJ300 cells divided by the control tested in vitro
Format: functional, Homo sapiens
Settings: not given

**Q.** With `CCCCCC1C(C(=O)OCCc2ccc(N(C)C)cc2)=C(C)N=C(C)/C1=C(/O)OCCCN1CCN(C(c2ccccc2)c2ccccc2)CC1` (stereo unspecified) as the compound, how does the Resistance index read?
**A.** Its Resistance index is 23.5.

**Q.** For `CCCCCC1C(C(=O)OCCCc2ccccc2)=C(C)N=C(C)/C1=C(/O)OCCCc1ccccc1` (stereo unspecified), which Resistance index is on record?
**A.** The Resistance index was 22.7.

**Q.** How did the Resistance index turn out when `CCCCCC1C(C(=O)OCCN(C)Cc2ccccc2)=C(C)N=C(C)/C1=C(/O)OCCN(C)Cc1ccccc1` (stereo unspecified) was run?
**A.** Its Resistance index is 3.9.

**Q.** `CCCCCC1C(C(=O)OCCCc2ccccn2)=C(C)N=C(C)/C1=C(/O)OCCCN1CCN(C(c2ccccc2)c2ccccc2)CC1` (stereo unspecified) was tested. Which Resistance index did it give?
**A.** The Resistance index was 1.7.

**Q.** Which Resistance index does the source give for `CCCCCC1C(C(=O)OCCCc2cccnc2)=C(C)N=C(C)/C1=C(/O)OCCCN1CCN(C(c2ccccc2)c2ccccc2)CC1` (stereo unspecified) here?
**A.** The Resistance index was 1.1.

**Q.** Which Resistance index does the source give for `CCCCCC1C(C(=O)OCCN(C)Cc2ccccc2)=C(C)N=C(C)/C1=C(/O)OCCCc1cccnc1` (stereo unspecified) here?
**A.** Its Resistance index is 1.4.

**Q.** How did the Resistance index turn out when `CCCCCC1C(C(=O)OCCc2ccc(N(C)C)cc2)=C(C)N=C(C)/C1=C(/O)OCCc1ccc(N(C)C)cc1` (stereo unspecified) was run?
**A.** The Resistance index was 11.2.

**Q.** `CCCCCC1C(C(=O)OCCCc2cccnc2)=C(C)N=C(C)/C1=C(/O)OCCCc1cccnc1` (stereo unspecified) was tested. Which Resistance index did it give?
**A.** The Resistance index was 2.

**Q.** For `CCCCCC1C(C(=O)OCCCc2ccncc2)=C(C)N=C(C)/C1=C(/O)OCCCN1CCN(C(c2ccccc2)c2ccccc2)CC1` (stereo unspecified), which Resistance index is on record?
**A.** The Resistance index was 1.

**Q.** For `CCCCCC1C(C(=O)O/C=C/Cc2cccnc2)=C(C)N=C(C)/C1=C(/O)O/C=C/Cc1cccnc1` (stereo unspecified), which Resistance index is on record?
**A.** Its Resistance index is 1.8.

**Q.** With `CCCCCC1C(C(=O)OCCCc2cccnc2)=C(C)N=C(C)/C1=C(/O)OCCCN1CCN(Cc2ccccc2)CC1` (stereo unspecified) as the compound, how does the Resistance index read?
**A.** The Resistance index was 1.

**Q.** `CCCCCC1C(C(=O)OCCCN2CCN(Cc3ccccc3)CC2)=C(C)N=C(C)/C1=C(/O)OCCCN1CCN(Cc2ccccc2)CC1` (stereo unspecified) was tested. Which Resistance index did it give?
**A.** The Resistance index was 1.1.

**Q.** How did the Resistance index turn out when `CCCCCC1C(C(=O)OCCc2ccc(N(C)C)cc2)=C(C)N=C(C)/C1=C(/O)OCCCc1cccnc1` (stereo unspecified) was run?
**A.** The Resistance index was 1.8.

Test system: Mus musculus
Experiment: Survival days of vincristine (0.1 mg/kg, ip) treated mice after 30 mg/kg, ip dose divided by survival days of mice treated by vincristine (0.1 mg/kg, ip) alone
Format: functional
Settings: route intraperitoneal
How it was run: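 In P388 leukemia-bearing mice, the test agent was dosed at 30 mg/kg ip with vincristine 0.1 mg/kg ip. Survival time was recorded. The value (%) is the ratio of survival days under the combination to survival days under vincristine 0.1 mg/kg ip alone.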

**Q.** With `CCCCCC1C(C(=O)OCCCc2cccnc2)=C(C)N=C(C)/C1=C(/O)OCCCN1CCN(C(c2ccccc2)c2ccccc2)CC1` (stereo unspecified) as the compound, how does the Activity read?
**A.** The Activity was 143%.

Test system: Mus musculus
Experiment: Survival days of vincristine (0.1 mg/kg, ip) treated mice after 100 mg/kg, ip dose divided by survival days of mice treated by vincristine (0.1 mg/kg, ip) alone
Format: functional
Settings: route intraperitoneal
How it was run: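 Mice bearing P388 leukemia cells were given vincristine 0.1 mg/kg ip together with the test agent at 100 mg/kg ip. Survival days were recorded. Antitumor activity (%) is survival days with the combination divided by survival days of mice given vincristine 0.1 mg/kg ip alone.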

**Q.** For `CCCCCC1C(C(=O)OCCN(C)Cc2ccccc2)=C(C)N=C(C)/C1=C(/O)OCCN(C)Cc1ccccc1` (stereo unspecified), which Activity is on record?
**A.** Its Activity is 128%.

**Q.** `CCCCCC1C(C(=O)OCCCc2ccccn2)=C(C)N=C(C)/C1=C(/O)OCCCN1CCN(C(c2ccccc2)c2ccccc2)CC1` (stereo unspecified) was tested. Which Activity did it give?
**A.** The Activity was 120%.

**Q.** How did the Activity turn out when `CCCCCC1C(C(=O)OCCN(C)Cc2ccccc2)=C(C)N=C(C)/C1=C(/O)OCCCc1cccnc1` (stereo unspecified) was run?
**A.** Its Activity is 144%.

**Q.** With `CCCCCC1C(C(=O)OCCCc2cccnc2)=C(C)N=C(C)/C1=C(/O)OCCCc1cccnc1` (stereo unspecified) as the compound, how does the Activity read?
**A.** Its Activity is 161%.

**Q.** Which Activity does the source give for `CCCCCC1C(C(=O)O/C=C/Cc2cccnc2)=C(C)N=C(C)/C1=C(/O)O/C=C/Cc1cccnc1` (stereo unspecified) here?
**A.** The Activity was 89%.

**Q.** For `CCCCCC1C(C(=O)OCCCc2cccnc2)=C(C)N=C(C)/C1=C(/O)OCCCN1CCN(Cc2ccccc2)CC1` (stereo unspecified), which Activity is on record?
**A.** Its Activity is 150%.

**Q.** With `CCCCCC1C(C(=O)OCCCN2CCN(Cc3ccccc3)CC2)=C(C)N=C(C)/C1=C(/O)OCCCN1CCN(Cc2ccccc2)CC1` (stereo unspecified) as the compound, how does the Activity read?
**A.** Its Activity is 127%.

**Q.** `CCCCCC1C(C(=O)OCCc2ccc(N(C)C)cc2)=C(C)N=C(C)/C1=C(/O)OCCCc1cccnc1` (stereo unspecified) was tested. Which Activity did it give?
**A.** The Activity was 125%.

Species on record: Rattus norvegicus
Experiment: Calcium antagonistic activity determined by the inhibitory effect on high-potassium depolarization-induced contracture in isolated rat aorta.
Format: functional
Settings: not given

**Q.** With `CCCCCC1C(C(=O)OCCN(C)Cc2ccccc2)=C(C)N=C(C)/C1=C(/O)OCCN(C)Cc1ccccc1` (stereo unspecified) as the compound, how does the IC50 read?
**A.** The IC50 was 115 µM.

**Q.** For `CCCCCC1C(C(=O)OCCCc2cccnc2)=C(C)N=C(C)/C1=C(/O)OCCCN1CCN(C(c2ccccc2)c2ccccc2)CC1` (stereo unspecified), which IC50 is on record?
**A.** Its IC50 is 175 µM.

**Q.** For `CCCCCC1C(C(=O)OCCN(C)Cc2ccccc2)=C(C)N=C(C)/C1=C(/O)OCCCc1cccnc1` (stereo unspecified), which IC50 is on record?
**A.** Its IC50 is 135 µM.

**Q.** Which IC50 does the source give for `CC1=NC(C)=C(C(=O)OCc2ccncc2)C(C2=C(C)SCCS2)/C1=C(\O)OCc1ccncc1` (stereo unspecified) here?
**A.** Its IC50 is 8.7 µM.

**Q.** Which IC50 does the source give for `CCCCCC1C(C(=O)OCCCc2cccnc2)=C(C)N=C(C)/C1=C(/O)OCCCc1cccnc1` (stereo unspecified) here?
**A.** The IC50 was 46 µM.

**Q.** `CCCCCC1C(C(=O)OCCCc2cccnc2)=C(C)N=C(C)/C1=C(/O)OCCCN1CCN(Cc2ccccc2)CC1` (stereo unspecified) was tested. Which IC50 did it give?
**A.** Its IC50 is 33 µM.

**Q.** For `CCCCCC1C(C(=O)OCCCN2CCN(Cc3ccccc3)CC2)=C(C)N=C(C)/C1=C(/O)OCCCN1CCN(Cc2ccccc2)CC1` (stereo unspecified), which IC50 is on record?
**A.** Its IC50 is 230 µM.

**Q.** `CCCCCC1C(C(=O)OCCc2ccc(N(C)C)cc2)=C(C)N=C(C)/C1=C(/O)OCCCc1cccnc1` (stereo unspecified) was tested. Which IC50 did it give?
**A.** Its IC50 is 45 µM.

**Q.** For `COC(=O)C1=C(C)NC(C)=C(C(=O)OCCN(C)Cc2ccccc2)C1c1cccc([N+](=O)[O-])c1` (stereo unspecified) [NICARDIPINE], which IC50 is on record?
**A.** Its IC50 is 1.4 µM.
